Results from PMC3947152 (European journal of nuclear medicine and molecular imaging, 2013).
Like-named read-outs stand apart in the source and are kept apart here.

Key:
hNET = hNET (Homo sapiens, UniProt P23975); experiment: Competitive inhibition of ^123I-MIBG binding/uptake in C6-hNET cells; assay type: cell-based
In short: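 C6 cells stably transduced with hNET; triplicate samples of ~0.5×10^6 cells with ~3.7 kBq 123I-MIBG and 0.005–50 nmol unlabeled benzylguanidine competitor in 0.5 mL medium, 37 °C, 2 h. Cells collected by rapid filtration on glass microfiber filters, washed 3× with ice-cold Tris-buffered saline pH 7.4, gamma counted. Cell-bound activity plotted against competitor concentration; IC50 by least-squares fit.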

C6-hNET xenografts = experiment: PET imaging with ROI analysis of mice bearing C6-hNET and C6-WT xenografts; assay type: in vivo; conditions: for PET image-based tumor-to-intestine signal ratio: C6-hNET xenograft
In short: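 Male athymic NCr-nu/nu mice (7–9 weeks) implanted subcutaneously with 5×10^6 C6-hNET cells (right shoulder) and 5×10^6 C6-WT cells (left shoulder) in medium/matrigel 1:1. Scanned at day 20 with tumors 150–350 mm³. Tail-vein injection of 3.7–11.1 MBq 18F tracer in saline. R4 microPET under 2% isoflurane, 10-min acquisitions at 1 h and 4 h p.i., 350–750 keV window. ROI maximum pixel values (%ID/mL) used; 5–7 animals per group.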

[1] = test system: C6-hNET and C6-WT xenografts; experiment: Biodistribution in animals bearing dual C6-hNET and C6-WT xenografts; assay type: in vivo, mice; conditions: for % Injected Dose/g tissue, C6-WT: C6-WT xenograft; for % Injected Dose/g tissue, C6-hNET: C6-hNET xenograft
C6-hNET cells = experiment: In vitro uptake in hNET-transduced and wild-type C6 cells; assay type: cell-based, rat; conditions: 2 h incubation at 37 °C
In short: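 Both C6-hNET and wild-type C6 cells grown in DMEM HG. 1.0×10^6 cells in 1.0 mL medium, in triplicate, shaken with radiotracer (~11.1 kBq 18F-labeled or ~3.7 kBq radioiodinated) at 37 °C for 2 h. Cells filtered on glass microfiber filters, washed 3× with ice-cold TBS pH 7.4, gamma counted as % added activity per 10^6 cells. Nonspecific uptake measured with 200 µM MIBG (final). 2–5 independent experiments.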

mouse serum protein = experiment: Plasma protein binding by ultrafiltration, mouse; assay type: in vitro ADME; conditions: 37 °C, 0.5 h
In short: (§1)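 Radiotracer in 10 µL (~7.4 kBq 18F; ~3.7 kBq 123I) added to 190 µL human or mouse plasma, in triplicate, gently shaken 37 °C, 0.5 h. Ultrafiltration by centrifugation 10 min at 9,000 rpm. 20 µL of pre-filtration plasma (total) and 20 µL of ultrafiltrate (unbound) gamma counted; unbound fraction taken from ultrafiltrate relative to total.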

human serum protein = experiment: Plasma protein binding by ultrafiltration, human; assay type: in vitro ADME; conditions: 37 °C, 0.5 h
In short: as §1

[2] = Lipophilicity: distribution coefficient between 1-octanol and PBS pH 7.4; assay type: physicochemical; conditions: 1-octanol/PBS
In short: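 Octanol and PBS (pH 7.4) pre-equilibrated together for 24 h. Radiotracer (~11.1 kBq 18F; ~3.7 kBq 123I) added to the octanol/PBS pair, in triplicate, shaken 2 h at room temperature, then centrifuged 5 min at 2,000 rpm. Aliquots of each phase gamma counted; logD = log10(octanol counts/PBS counts).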

[3] = C6-hNET cells, ^123I-MIBG as radioligand, 37 °C, 2 h

hNET, sequence (P23975 whole entry): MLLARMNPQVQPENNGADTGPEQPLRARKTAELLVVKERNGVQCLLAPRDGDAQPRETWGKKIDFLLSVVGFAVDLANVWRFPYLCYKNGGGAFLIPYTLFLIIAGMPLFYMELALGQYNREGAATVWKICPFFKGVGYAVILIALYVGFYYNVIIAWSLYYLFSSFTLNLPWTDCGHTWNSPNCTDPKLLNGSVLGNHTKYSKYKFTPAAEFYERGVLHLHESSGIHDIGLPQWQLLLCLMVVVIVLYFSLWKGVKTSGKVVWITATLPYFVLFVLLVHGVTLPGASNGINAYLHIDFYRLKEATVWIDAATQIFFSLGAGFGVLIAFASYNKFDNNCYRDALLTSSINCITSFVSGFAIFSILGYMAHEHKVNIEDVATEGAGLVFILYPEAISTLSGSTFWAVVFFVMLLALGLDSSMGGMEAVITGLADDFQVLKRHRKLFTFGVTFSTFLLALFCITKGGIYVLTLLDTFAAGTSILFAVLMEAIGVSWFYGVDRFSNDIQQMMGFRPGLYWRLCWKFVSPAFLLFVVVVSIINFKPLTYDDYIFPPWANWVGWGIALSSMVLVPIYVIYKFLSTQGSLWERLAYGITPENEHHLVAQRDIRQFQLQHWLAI

| SMILES | IC50 (hNET; [3]) [µM] | % Injected Dose/g tissue, Adrenals ([1]; 4 h p.i.) [%ID/g] | % Injected Dose/g tissue, Blood ([1]; 4 h p.i.) [%ID/g] | % Injected Dose/g tissue, Bone ([1]; 4 h p.i.) [%ID/g] | % Injected Dose/g tissue, C6-WT ([1]; 4 h p.i.) [%ID/g] | % Injected Dose/g tissue, Heart ([1]; 4 h p.i.) [%ID/g] | % Injected Dose/g tissue, Intestinal contents (L) ([1]; 4 h p.i.) [%ID/g] | % Injected Dose/g tissue, Intestinal contents (S) ([1]; 4 h p.i.) [%ID/g] | % Injected Dose/g tissue, Intestinal wall (L) ([1]; 4 h p.i.) [%ID/g] | % Injected Dose/g tissue, Intestinal wall (S) ([1]; 4 h p.i.) [%ID/g] | % Injected Dose/g tissue, Kidneys ([1]; 4 h p.i.) [%ID/g] | % Injected Dose/g tissue, Liver ([1]; 4 h p.i.) [%ID/g] | % Injected Dose/g tissue, Lungs ([1]; 4 h p.i.) [%ID/g] | % Injected Dose/g tissue, Muscle ([1]; 4 h p.i.) [%ID/g] | % Injected Dose/g tissue, Pancreas ([1]; 4 h p.i.) [%ID/g] | % Injected Dose/g tissue, Salivary glands ([1]; 4 h p.i.) [%ID/g] | % Injected Dose/g tissue, Spleen ([1]; 4 h p.i.) [%ID/g] | % Injected Dose/g tissue, Stomach ([1]; 4 h p.i.) [%ID/g] | other results |
| --- | --- | --- | --- | --- | --- | --- | --- | --- | --- | --- | --- | --- | --- | --- | --- | --- | --- | --- | --- |
| N=C(N)NCc1cccc(F)c1 [MFBG] | 4.86 ± 0.59 |  |  |  |  |  |  |  |  |  |  |  |  |  |  |  |  |  |  |
| N=C(N)NCc1cccc(I)c1 [MIBG, meta-iodobenzylguanidine] | 1.72 ± 0.58 |  |  |  |  |  |  |  |  |  |  |  |  |  |  |  |  |  |  |
| NC(N)=NCc1ccc(F)cc1 [PFBG] | 9.8 ± 2.5 |  |  |  |  |  |  |  |  |  |  |  |  |  |  |  |  |  |  |
| N=C(N)NCc1ccc(I)cc1 [PIBG, para-iodobenzylguanidine] | 7.2 ± 0.5 |  |  |  |  |  |  |  |  |  |  |  |  |  |  |  |  |  |  |
| N=C(N)NCc1cccc(F)c1 [[^18F]MFBG] [meta-[^18F]fluorobenzylguanidine] | 4.9 ± 0.6 |  |  |  |  |  |  |  |  |  |  |  |  |  |  |  |  |  |  |
| N=C(N)NCc1cccc([18F])c1 [[^18F]MFBG] [meta-[^18F]fluorobenzylguanidine] |  | 5.56±2.34 | 0.25±0.05 | 0.89±0.16 | 0.57±0.08 | 2.21±0.66 | 1.26±0.23 | 1.36±0.11 | 1.72±0.52 | 2.16±0.26 | 0.99±0.29 | 2.05±0.30 | 1.30±0.20 | 0.62±0.09 | 0.78±0.06 | 6.09±1.02 | 1.50±0.19 | 0.46±0.12 | fold lower affinity to hNET compared to ^123I/[^124I]MIBG (hNET; from IC50 values in C6-hNET cells): 2.8 fold; fold higher accumulation in C6-hNET tumors than [^18F]PFBG (C6-hNET xenografts; 1 h p.i., in vivo): 1.6 fold; PET image-based tumor-to-intestine signal ratio (C6-hNET xenografts; 1 h post injection): 1.3±0.2; PET image-based tumor-to-intestine signal ratio (C6-hNET xenografts; 4 h post injection): 2.4±0.3; % Injected Dose/g tissue, C6-hNET ([1]; 4 h p.i.): 4.25±0.95 %ID/g; C6-hNET/tissue ratio, Blood ([1]; C6-hNET/Blood, 4 h p.i.): 17.1±4.4; C6-hNET/tissue ratio, Intestine wall (L) ([1]; C6-hNET/Intestine wall (L), 4 h p.i.): 1.8±0.7; C6-hNET/tissue ratio, Intestine wall (S) ([1]; C6-hNET/Intestine wall (S), 4 h p.i.): 1.9±0.4; C6-hNET/tissue ratio, Liver ([1]; C6-hNET/Liver, 4 h p.i.): 2.1±0.4; C6-hNET/tissue ratio, Muscle ([1]; C6-hNET/Muscle, 4 h p.i.): 6.8±0.9; C6-hNET/tissue ratio, Salivary gland ([1]; C6-hNET/Salivary gland, 4 h p.i.): 0.7±0.1 |
| N=C(N)NCc1ccc(F)cc1 [[^18F]PFBG, para-[^18F]fluorobenzylguanidine] | 9.8 ± 2.5 |  |  |  |  |  |  |  |  |  |  |  |  |  |  |  |  |  |  |
| N=C(N)NCc1ccc([18F])cc1 [[^18F]PFBG, para-[^18F]fluorobenzylguanidine] |  |  |  |  |  |  |  |  |  |  |  |  |  |  |  |  |  |  | PET image-based tumor-to-intestine signal ratio (C6-hNET xenografts; 1 h post injection): 0.4±0.1; PET image-based tumor-to-intestine signal ratio (C6-hNET xenografts; 4 h post injection): 1.5±0.3; fold lower uptake in C6-hNET cells than that of ^123I/[^124I]MIBG (C6-hNET cells): 4 fold |
| N=C(N)NCc1cccc([131I])c1 [[^124I]MIBG, meta-iodobenzylguanidine] |  | 13.9±1.7 | 0.76±0.15 | 2.56±0.27 | 1.27±0.10 | 19.6±2.5 | 3.62±0.89 | 6.92±1.79 | 7.88±0.74 | 10.3±0.6 | 2.09±0.10 | 5.42±0.44 | 9.50±2.26 | 3.21±0.28 | 3.48±0.31 | 29.1±1.8 | 4.43±0.35 | 2.85±0.54 | % Injected Dose/g tissue, Adrenals ([1]; 24 h p.i.): 7.46±1.78 %ID/g; % Injected Dose/g tissue, Blood ([1]; 24 h p.i.): 0.21±0.02 %ID/g; % Injected Dose/g tissue, Bone ([1]; 24 h p.i.): 0.45±0.09 %ID/g; % Injected Dose/g tissue, C6-WT ([1]; 24 h p.i.): 0.22±0.02 %ID/g; % Injected Dose/g tissue, C6-hNET ([1]; 24 h p.i.): 3.58±0.55 %ID/g; % Injected Dose/g tissue, Heart ([1]; 24 h p.i.): 2.93±0.17 %ID/g; % Injected Dose/g tissue, Intestinal contents (L) ([1]; 24 h p.i.): 2.00±0.06 %ID/g; % Injected Dose/g tissue, Intestinal contents (S) ([1]; 24 h p.i.): 1.76±0.40 %ID/g; % Injected Dose/g tissue, Intestinal wall (L) ([1]; 24 h p.i.): 3.18±0.45 %ID/g; % Injected Dose/g tissue, Intestinal wall (S) ([1]; 24 h p.i.): 2.66±0.18 %ID/g; % Injected Dose/g tissue, Kidneys ([1]; 24 h p.i.): 0.64±0.04 %ID/g; % Injected Dose/g tissue, Liver ([1]; 24 h p.i.): 1.00±0.05 %ID/g; % Injected Dose/g tissue, Lungs ([1]; 24 h p.i.): 1.55±0.37 %ID/g; % Injected Dose/g tissue, Muscle ([1]; 24 h p.i.): 0.69±0.07 %ID/g; % Injected Dose/g tissue, Pancreas ([1]; 24 h p.i.): 0.75±0.10 %ID/g; % Injected Dose/g tissue, Salivary glands ([1]; 24 h p.i.): 7.95±0.81 %ID/g; % Injected Dose/g tissue, Spleen ([1]; 24 h p.i.): 1.36±0.27 %ID/g; % Injected Dose/g tissue, Stomach ([1]; 24 h p.i.): 1.08±0.08 %ID/g |
| N=C(N)NCc1cccc(I)c1 [^123I-MIBG, meta-iodobenzylguanidine] |  | 7.34±2.63 | 0.66±0.10 | 0.71±0.10 | 0.49±0.04 | 2.10±0.14 | 2.25±0.29 | 5.24±0.46 | 2.96±0.74 | 3.67±1.05 | 0.84±0.11 | 2.27±0.18 | 2.84±0.38 | 0.95±0.13 | 1.15±0.13 | 8.41±0.83 | 2.51±0.29 | 0.77±0.34 | % unbound to mouse serum protein (mouse serum protein): 29.2±2.0 (n = 2) %; IC50 (hNET): 1.7 ± 0.6 µM; % unbound to human serum protein (human serum protein): 12.4±0.5 (n = 2) %; logD at 2 h [2]: 0.42 ± 0.01; % Injected Dose/g tissue, C6-hNET ([1]; 4 h p.i.): 4.02±0.35 %ID/g |
